ChEMBL document CHEMBL4513216, “Probing the Open Global Health Chemical Diversity Library for Multistage-Active Starting Points for Next-Generation Antimalarials” (ACS Infect Dis, 2020)

Test: Toxicity liver stage against HepG2, at 10uM
Format: cell-based
Design: test concentration 10 uM, cell line HepG2-A16-CD81EGFP
Settings: human, HepG2-A16-CD81EGFP cells; read-out: INHIBITION
How it was run: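 Uninfected HepG2-A16-CD81EGFP cells, 3 × 10^3 per well, 1536-well, plated on prespotted compound at 10 μM final, parasite-free screening media added to match infected plates; puromycin 10 μM positive, DMSO 0.5% negative; run in parallel with 48 h PbLuc assay at 37 °C, 5% CO2; viability by CellTiter-Glo luminescence, normalized to controls.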

| SMILES | cytotoxicity at 10 µM [%] |
| --- | --- |
| CCOC(=O)CNC(=O)NCc1cc(C)n(-c2ccc(OC)cc2)c1C | 8.27 |
| COCCN1CC2(CCN(Cc3ccco3)CC2)c2ccccc21 | 18.3 |
| CCOCC1CC2(CCN(C(=O)CC3=CCCCC3)CC2)CO1 (stereo not drawn) | -3.95 |
| Cc1ccc(N2CCC3(CCC(=O)N3)CC2)nn1 | 0.903 |
| CCC(=O)N1CCC2(COCc3c(C)nc(NCc4ccco4)nc32)C1 (stereo not drawn) | 1.75 |
| CC(C)NC(=O)N1CCC2(CCCO2)C1 (stereo not drawn) | 3.14 |
| Fc1cccc(CNCC2Cn3nncc3CO2)c1 (stereo not drawn) | 10.9 |
| CN(Cc1cccnc1)C1CC2(CCN(C(=O)c3cnccn3)CC2)C1 | -0.733 |
| CCN(c1ccc(C(=O)NCCCN2CCCCC2)cc1)S(=O)(=O)CC | 7.91 |
| CN1C(=O)C(C)(C)COc2cc(NS(=O)(=O)c3ccccc3)ccc21 | -7.89 |
| CN(C)C(=O)CC1CC2(CCN(C(=O)N(C)C)CC2)Oc2ccccc21 (stereo not drawn) | -11.5 |
| Cc1nc(N2CCCC2)ncc1-c1cc(O)nc(N2CCOCC2)n1 | 10.4 |
| COc1ccc(C2=Nn3c(CCN)nnc3-c3ccccc3C2)cc1 | 4.92 |
| c1ccc2c(N3CCOCC3)cnnc2c1 | -6.06 |
| COc1ccccc1CNC(=O)C(C)n1cc2c(n1)c(C)nn2C (stereo not drawn) | 1.61 |
| Cc1ccccc1CNC(=O)Cn1ncc2c1c(C)nn2C | 9.71 |
| Cc1nn(C)c2cnn(Cc3ccc(C(=O)N4CCCCC4)o3)c12 | 11.3 |
| CO[C@H]1CN(C(=O)c2cccc(C)n2)CC[C@@]12CCCO2 | -6.6 |
| COc1ccc(CN(Cc2cn(C)nc2C)CC2CCCO2)c(OC)c1 (stereo not drawn) | -7.3 |
| COc1ncc(C(=O)N2CCC(c3nc(C)n4ccsc34)CC2)cn1 | -17.4 |
| CNc1ccc(CC2CCCN(C(=O)c3c(C)noc3C)C2)nn1 (stereo not drawn) | -5 |

| SMILES | cytotoxicity at 10 µM [%] |
| --- | --- |
| Cn1cncc1CN1CC[C@](C)(O)[C@@H](Oc2cccc(F)c2)C1 | -8.49 |
| Cn1ccnc1CC1CCCN(C(=O)Cc2ccccc2)C1 (stereo not drawn) | -4.14 |
| COCCN1CCCC(c2nccnc2Nc2nc(C)cs2)C1 (stereo not drawn) | -7.16 |
| Cc1ccc(C(=O)N2CCCCC2CN(C)C)cc1 (stereo not drawn) | -9.98 |
| COC(=O)C1=NN2C(=NS(=O)(=O)c3ccccc32)N1 | -8.57 |
| CCc1nccn1C1CCCN(C(=O)c2ccc(C(N)=O)cn2)C1 (stereo not drawn) | 1.89 |
| CCOc1ccc(C(=O)N(C)Cc2nccn2CC(F)(F)F)cc1 | -0.296 |
| Cc1ccc(C(=O)N(C)Cc2csc(Br)c2)c(=O)[nH]1 | 15.3 |
| N#Cc1cccnc1N1CCC(c2nc(C(F)(F)F)c[nH]2)CC1 | 2.74 |
| CN1CCN(S(C)(=O)=O)c2ccc(F)cc21 | -4.12 |
| O=C(C[S+]([O-])Cc1ccc(Cl)cc1Cl)N1CCc2sccc2C1 (stereo not drawn) | 2.13 |
| O=C(NCCC1CCN(CC(F)(F)F)CC1)C1COCCO1 (stereo not drawn) | 1.38 |
| O=C(C[S+]([O-])Cc1cccc(C(F)(F)F)c1)NC1CCCC1 (stereo not drawn) | 7.72 |
| CC(C)(O)CN1CCN(C(=O)COC2CCCCC2)CC1 | -2.77 |
| CS(=O)(=O)CCCN(CCCO)C1CCc2ccccc21 (stereo not drawn) | -10.4 |
| O=C(CN1CCCC(c2ccn[nH]2)C1)N1CCCc2ccccc21 (stereo not drawn) | -3.41 |
| Cc1cc(C(=O)Nc2ccc(N3CCCC3)cn2)ccc1-n1cncn1 | 19.8 |
| COc1ccc(CNCC2CC2)cc1F | -22 |
| CC(C)C(C(=O)N1CCN(c2ccncc2)CC1)n1cncn1 (stereo not drawn) | -9.35 |
| Cc1cc(C(=O)N2CCCC2c2nnc3n2CCCCC3)no1 (stereo not drawn) | -14 |
| CC(C)(C(=O)NCC(N)=O)c1ccccc1F | -5.33 |

| SMILES | cytotoxicity at 10 µM [%] |
| --- | --- |
| Cc1nsc(NC(=O)NC2(CN3CCCCC3)CCCCC2)n1 | 10.6 |
| CCN(CC)C(=O)[C@@H]1C[C@H](NC(=O)c2ccn(C(C)(C)C)c2)CN1C | -19.3 |
| CC(C)c1cc(NCC2(N3CCOCC3)CCCCC2)ncn1 | -12.8 |
| Cc1nonc1CN(C)Cc1c[nH]nc1-c1ccc(F)cc1F | 11.9 |
| Cc1cccc(C(=O)N2CCCC(c3nccn3Cc3cscn3)C2)n1 (stereo not drawn) | -1.28 |
| COc1cccc(C(=O)N2CCc3c(nc(N)[nH]c3=O)C2)c1C | 1.96 |
| CS(=O)(=O)N1CCc2[nH]cnc2C12CCN(C(=O)c1cccnc1)CC2 | 2.62 |
| CCn1ccnc1CN(C)Cc1nc(Cc2ccccc2F)no1 | 0.686 |
| Cc1cnc2c(C(=O)N(C)Cc3cc(C4CC4)[nH]n3)cnn2c1 | -5.71 |
| CC(C)N1CC(n2ccnc2-c2nccn2C)CC1=O (stereo not drawn) | -0.371 |
| CCC1CCCCN1S(=O)(=O)c1c(N)noc1C (stereo not drawn) | 9.5 |
| O=C(O)[C@@H]1CN(Cc2ccc3nsnc3c2)C[C@H]1c1ccncc1 | 5.4 |
| Cc1nc(CC(=O)N2CCC[C@H]2c2nc(C(C)C)no2)cs1 | -14.2 |
| Cc1occc1C(=O)N1CCC2(CCC(=O)N(CC(N)=O)C2)CC1 | -9.32 |
| Cc1nn(C)cc1-c1cc(C(F)F)n2nc(CCC(=O)O)nc2n1 | -5.44 |
| CCC(CC#N)n1ccc(C(F)(F)F)n1 (stereo not drawn) | -8.38 |
| CC(C)c1nccn1-c1cccc(C2CCCN2S(=O)(=O)N(C)C)n1 (stereo not drawn) | 4.26 |
| Cc1nc(C)n(C2CCCN(C(=O)c3ccc4[nH]nnc4c3)C2)n1 (stereo not drawn) | -13.9 |
| Cc1cc(NC(=O)NCC(O)c2ccc(F)c(F)c2)n(C)n1 (stereo not drawn) | -21.1 |
| Cc1cccnc1NC(=O)NCc1ccc(N2CCNC(=O)C2)cc1 | -8.85 |
| COc1ccc(C)cc1CN(C)Cc1nc2c(cnn2C)c(=O)[nH]1 | -5.33 |

| SMILES | cytotoxicity at 10 µM [%] |
| --- | --- |
| O=C(CCc1cscn1)N1CCCC(n2ccnc2)C1 (stereo not drawn) | -3.03 |
| Cc1ccc(N2CCCC(NCC(=O)NCC3CC3)C2)nn1 (stereo not drawn) | -2.5 |
| COc1cccc(COCC(=O)N2CCCC(c3nncn3C)C2)c1 (stereo not drawn) | -6.36 |
| COc1ccccc1CC1CCCN(CC(N)=O)C1 (stereo not drawn) | 5.68 |
| CC(C(=O)NCc1ccc(-n2cncn2)nc1)n1ccnc1 (stereo not drawn) | 0.409 |
| CCc1nnsc1C(=O)N1CCCN(Cc2cnn(C)c2)CC1 | -2.26 |
| CC(C)CN1CCCC2(CCN(c3ccccn3)C2)C1 (stereo not drawn) | -1.22 |
| CN1CC(=O)N(c2cnn(C)c2)CC12CCN(Cc1ccccc1)C2 (stereo not drawn) | -7.24 |
| Fc1ccc(CNCC2Cn3nncc3CO2)cc1 (stereo not drawn) | 7.31 |
| Cc1ccc(N2CCC3(CC2)CNC(=O)CO3)nn1 | 6.07 |
| CN(C)C(=O)CN1C(=O)CO[C@@H]2CN(c3ccccn3)C[C@H]21 | 12.3 |
| COCCN1CCOCC12CCN(C(=O)c1ccoc1)CC2 | -84.6 |
| CN1CC(=O)N(c2cccc(F)c2)CC12CCN(CCO)C2 (stereo not drawn) | -82.1 |
| CN1CCc2ncc(CNc3cc(N(C)C)ncn3)n2CC1 | 0.749 |
| Cc1nnc(N2CC[C@H]3O[C@H](C(=O)NCc4ccccn4)CC[C@H]32)s1 | -66.4 |
| O=C(c1c[nH]cn1)N1CCC(F)(F)C2(CCN(c3cccc(F)c3)C2)C1 (stereo not drawn) | 9.58 |
| CN(C)S(=O)(=O)N1CC[C@]2(C[C@@H](Oc3cccnc3)CO2)C1 | -76.3 |
| COCc1n[nH]c2c1CN(C(=O)c1ccncc1)C2 | 16.6 |
| COc1ccc(C2c3c(N)nc(SC)nc3N=C3CCCC(=O)C32)cc1 (stereo not drawn) | -18.7 |
| Cc1cccc(CN2C[C@@H]3C[C@H](C(=O)NCc4cccnc4)[C@H](C2)O3)c1 | -5.98 |
